Experiment [1] in a line: Growth inhibition of HPV-16 transformed human CCD-1106 cells after 72 hrs by MTT assay. In kind it is functional. The settings on record: CCD-1106, 72 h. An outline of the steps:
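Cells were seeded at 10,000 cells/well in keratinocyte serum-free medium with L-glutamine, bovine pituitary extract and EGF, at 37 °C under 5% CO2, and attached overnight. Eight drug concentrations were run with six in-plate replicates, DMSO <1%, for 72 h. MTT (0.5 mg/ml) was added for 2 h, formazan was dissolved in 90% isopropanol/10% DMSO and A590 was read. Growth is expressed relative to the untreated control.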
Background: Formazan colour is commonly taken as a measure of viable cells.

The nature of experiment [2]: Antioxidant activity in bovine brain assessed as inhibition of iron-ascorbate-induced lipid peroxidation by thiobarbituric acid test. In kind it is functional, tissue-based, Bos taurus. An outline of the steps: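 Hit compounds were tested for inhibition of lipid peroxidation by the thiobarbituric acid (TBA) assay. Propyl gallate served as the standardizing positive control, tested at 100 µM.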

The target in experiment [3] is Epidermal growth factor receptor (Homo sapiens) (UniProt P00533). Kind of experiment: Inhibition of phosphorylated EGFR dimerization in HPV-16 transformed human CCD-1106 cells at 123.6 uM after 30 mins by densitometric analysis. It counts as cell-based. An outline of the steps: (§1)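 CCD-1106 cells were exposed to compounds for 30 min at 37 °C, then stimulated with EGF 50 ng/mL for 10 min. They were cross-linked with 2 mM BS3 for 30 min at room temperature and quenched with Tris (pH 7.5). Lysates were run on SDS-PAGE and immunoblotted for phospho-EGFR (Tyr1173) and total EGFR. The ~340 kDa dimer band was quantified by densitometry against the no-inhibitor control.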
Sequence of Epidermal growth factor receptor (Homo sapiens) (P00533 whole entry): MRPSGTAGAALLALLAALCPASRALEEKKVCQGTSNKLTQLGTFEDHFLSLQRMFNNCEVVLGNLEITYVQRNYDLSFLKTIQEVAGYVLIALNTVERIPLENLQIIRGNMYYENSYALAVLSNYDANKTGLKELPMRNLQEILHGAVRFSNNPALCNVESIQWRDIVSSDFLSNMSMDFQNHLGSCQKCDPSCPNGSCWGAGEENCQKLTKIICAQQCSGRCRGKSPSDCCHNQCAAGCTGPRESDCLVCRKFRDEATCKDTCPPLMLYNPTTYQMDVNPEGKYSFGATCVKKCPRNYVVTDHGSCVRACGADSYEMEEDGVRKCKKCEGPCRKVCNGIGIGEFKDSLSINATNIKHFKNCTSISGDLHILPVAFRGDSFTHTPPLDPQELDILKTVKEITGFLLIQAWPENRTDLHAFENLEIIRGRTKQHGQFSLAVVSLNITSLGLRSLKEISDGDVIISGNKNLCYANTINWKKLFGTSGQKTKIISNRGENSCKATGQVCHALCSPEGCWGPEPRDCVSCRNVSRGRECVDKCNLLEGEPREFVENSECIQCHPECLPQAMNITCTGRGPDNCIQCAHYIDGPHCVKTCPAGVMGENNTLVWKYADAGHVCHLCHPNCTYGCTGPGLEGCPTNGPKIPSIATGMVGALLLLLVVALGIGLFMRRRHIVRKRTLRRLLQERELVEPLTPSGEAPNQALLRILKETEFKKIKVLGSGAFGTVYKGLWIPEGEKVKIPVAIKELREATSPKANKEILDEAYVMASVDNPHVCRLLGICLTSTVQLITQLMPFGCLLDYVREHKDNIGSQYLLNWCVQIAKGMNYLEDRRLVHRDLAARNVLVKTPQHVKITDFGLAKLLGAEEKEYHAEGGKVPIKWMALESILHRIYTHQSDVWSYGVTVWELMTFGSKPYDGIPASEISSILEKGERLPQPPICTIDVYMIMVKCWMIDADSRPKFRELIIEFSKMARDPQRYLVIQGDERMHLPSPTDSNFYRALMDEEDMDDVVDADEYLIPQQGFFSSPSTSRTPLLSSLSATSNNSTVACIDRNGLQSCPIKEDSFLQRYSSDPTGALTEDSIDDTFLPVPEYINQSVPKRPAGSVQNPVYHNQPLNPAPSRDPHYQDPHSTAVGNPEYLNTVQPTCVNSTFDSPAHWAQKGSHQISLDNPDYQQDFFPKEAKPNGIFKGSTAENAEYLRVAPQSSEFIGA

Experiment [4] has the same target. The experiment is described as follows: Inhibition of EGFR-mediated ERK1 phosphorylation in HPV-16 transformed human CCD-1106 cells at 120.7 uM after 30 mins by densitometric analysis. It counts as cell-based. An outline of the steps: (§2)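 CCD-1106 cells were treated with compound for 30 min at 37 °C, then stimulated with EGF. Lysates were separated by SDS-PAGE, blotted to nitrocellulose and blocked in 3% BSA/NaTT. Blots were probed with p-ERK (E-4) or p-p38 (D-8) antibodies, detected by ECL and quantified by densitometry.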

For experiment [5] the target is unchanged. Kind of experiment: Inhibition of EGFR-mediated ERK2 phosphorylation in HPV-16 transformed human CCD-1106 cells at 120.7 uM after 30 mins by densitometric analysis. In kind it is cell-based. An outline of the steps: as §2
Experiment [6] has the same target. Kind of experiment: Inhibition of phosphorylated EGFR dimerization in HPV-16 transformed human CCD-1106 cells at 134.5 uM after 30 mins by densitometric analysis. In kind it is cell-based. An outline of the steps: as §1
The target is the same in experiment [7]. The experiment is described as follows: Inhibition of EGFR-mediated ERK1 phosphorylation in HPV-16 transformed human CCD-1106 cells at 161.1 uM after 30 mins by densitometric analysis. In kind it is cell-based. An outline of the steps:
as §2

For experiment [8] the target is unchanged. Kind of experiment: Inhibition of phosphorylated EGFR dimerization in HPV-16 transformed human CCD-1106 cells at 155.4 uM after 30 mins by densitometric analysis. In kind it is cell-based. An outline of the steps:
as §1

Experiment [9] has the same target. The experiment is described as follows: Inhibition of EGFR-mediated ERK1 phosphorylation in HPV-16 transformed human CCD-1106 cells at 153 uM after 30 mins by densitometric analysis. It counts as cell-based. An outline of the steps:
as §2

Experiment [10] shares this target. The experiment is described as follows: Inhibition of EGFR-mediated ERK2 phosphorylation in HPV-16 transformed human CCD-1106 cells at 153 uM after 30 mins by densitometric analysis. In kind it is cell-based. An outline of the steps:
as §2

Experiment [11] shares this target. The experiment is described as follows: Inhibition of phosphorylated EGFR dimerization in HPV-16 transformed human CCD-1106 cells at 348.8 uM after 30 mins by densitometric analysis. It counts as cell-based. An outline of the steps:
as §1

A short description of experiment [12]: Growth inhibition of HPV-16 transformed human CCD-1106 cells after 72 hrs by neutral red uptake assay. It counts as functional. To be noted: CCD-1106, 72 h. An outline of the steps:
(§3)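 Neutral red uptake assay over 72 h. Cells were seeded at 10,000 cells/well and attached overnight, then exposed to eight concentrations with six replicates (DMSO <1%). CCD-1106 were grown in keratinocyte SFM with supplements. HaCaT were grown in DMEM with 10% FBS and 2 mM L-glutamine. NHEK (pooled adult) were grown in keratinocyte growth medium with supplement. Values are means, n = 6, against the untreated control.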

Experiment [13] concerns HaCaT. Kind of experiment: Growth inhibition of human HaCaT cells after 72 hrs by neutral red uptake assay. In kind it is functional. An outline of the steps:
as §3

Experiment [14] in a line: Growth inhibition of human NHEK cells after 72 hrs by neutral red uptake assay. It counts as functional. An outline of the steps: as §3
A further experiment concerns THP-1. The experiment is described as follows: Growth inhibition of human THP1 cells after 72 hrs by Cell Titer 96 aqueous one solution assay. It counts as functional. The settings on record: THP-1, 72 h. An outline of the steps: (§4)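 Cells were grown in RPMI with 10% FBS, 2 mM L-glutamine and penicillin/streptomycin. They were seeded at 10,000 cells/well in round-bottom plates and exposed to compounds for 72 h (eight concentrations, six replicates). Cell Titer 96 AQueous One reagent was then added for 3 h at 37 °C and absorbance was read at 492 nm. Values are means, n = 6.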

Another experiment concerns U-937. The experiment is described as follows: Growth inhibition of human U937 cells after 72 hrs by Cell Titer 96 aqueous one solution assay. In kind it is functional. The settings on record: U-937, 72 h. An outline of the steps: as §4
Experiment [15] can be described thus: Cytotoxicity against HPV-16 transformed human CCD-1106 cells assessed as cell viability after 6 hrs by MTT assay. It counts as functional. The settings on record: CCD-1106, 6 h, read-out: LD50 (the source's name). An outline of the steps: (§5)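 Cells were plated at 10,000/well, attached overnight, and exposed 6 or 24 h to eight drug concentrations with six in-plate replicates (DMSO <1%). MTT (0.5 mg/ml in PBS) was added for 2 h at 37 °C, then dissolved in 90% isopropanol/10% DMSO, and A590 was read. Values were corrected against untreated controls. LD₅₀ is reported as mean ± S.E.M., n = 3.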

The nature of experiment [16]: Cytotoxicity against HPV-16 transformed human CCD-1106 cells assessed as cell viability after 24 hrs by MTT assay. In kind it is functional. To be noted: CCD-1106, 24 h, read-out: LD50 (the source's name). An outline of the steps: as §5
Experiment [17] relates to HaCaT. The experiment is described as follows: Cytotoxicity against human HaCaT cells assessed as cell viability after 6 hrs by MTT assay. In kind it is functional. To be noted: read-out: LD50 (the source's name). An outline of the steps: as §5
The test system of experiment [18] is HaCaT. Kind of experiment: Cytotoxicity against human HaCaT cells assessed as cell viability after 24 hrs by MTT assay. The settings on record: read-out: LD50 (the source's name). In kind it is functional. An outline of the steps: as §5
Experiment [19] deals with HaCaT. Kind of experiment: Cytotoxicity against human HaCaT cells assessed as LDH release after 24 hrs by CYTOX-96 assay. It counts as functional. The settings on record: read-out: LD50 (the source's name). An outline of the steps: (§6)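 LDH release was read with the CytoTox 96 kit following the kit protocol after 6 or 24 h drug exposure. Cells were seeded at 10,000/well and attached overnight. Eight concentrations were run with six in-plate replicates; DMSO was <1% in all wells, with medium-only blanks. LD₅₀ is reported as mean ± S.E.M., n = 6. CCD-1106 were grown in supplemented keratinocyte SFM; HaCaT in DMEM/10% FBS.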
In general terms: LDH in the medium is a marker of cell lysis.

Experiment [20] has as its system HaCaT. Kind of experiment: Cytotoxicity against human HaCaT cells assessed as LDH release after 6 hrs by CYTOX-96 assay. In kind it is functional. To be noted: read-out: LD50 (the source's name). An outline of the steps:
as §6

A short description of experiment [21]: Cytotoxicity against HPV-16 transformed human CCD-1106 cells assessed as LDH release after 6 hrs by CYTOX-96 assay. In kind it is functional. The settings on record: CCD-1106, 6 h, read-out: LD50 (the source's name). An outline of the steps: as §6
Experiment [22] can be described thus: Cytotoxicity against HPV-16 transformed human CCD-1106 cells assessed as LDH release after 24 hrs by CYTOX-96 assay. It counts as functional. To be noted: CCD-1106, 24 h, read-out: LD50 (the source's name). An outline of the steps:
as §6

By IC50 is commonly meant the midpoint of a concentration-inhibition curve. The term inhibition denotes the percentage by which the read-out fell short of the control.

Activity calls are given as the source filed them. No cut-off for these calls is given here.

As to `CC(C)C(=O)NNC(=O)c1c(O)c2ccccc2n(C)c1=O`, the GI50 in experiment [1] (read-out: GI50) is 14.9 µM. For the same compound, the IC50 in experiment [2] was 3410 µM. In addition, the results for the inhibition in [3], in [4] and in experiment [5] were 16%, 42% and 33%, respectively.
Regarding `CCOC(=O)C1=C(C)NC(C)=C(C(=O)OCC)C1c1ccc(-c2ccc(Br)cc2)o1`, the GI50 in experiment [1] (read-out: GI50) came out at 4.09 µM. Besides, in [2], the IC50 was found to be 400 µM. In addition, the inhibition in experiment [6] came to 47%; in [7], 12%.
Consider `CCOc1cc(/C=N\Nc2nc3c(c(=O)n(C)c(=O)n3C)n2Cc2ccccc2C(=O)O)ccc1O`, for which the GI50 in experiment [1] (read-out: GI50) and in experiment [1] (read-out: pGI50 (converted)) was 178 µM throughout.
Regarding `O=C(Nc1ccccc1C(=O)c1ccccc1)c1cc([N+](=O)[O-])cc([N+](=O)[O-])c1`, the GI50 in experiment [1] (read-out: GI50) turned out to be 123 µM. Further, the IC50 in experiment [2] was 46700 µM. In addition, the values for the inhibition in experiment [8], in experiment [9] and in experiment [10] were 52%, 28% and 20%, respectively.
For the compound `CCOc1cc(/C=N\Nc2nc3c(c(=O)n(C)c(=O)n3C)n2Cc2ccccc2OC)cc(OCC)c1OCC`, the GI50 in [1] (read-out: GI50) is 5.16 µM; in experiment [1] (read-out: pGI50 (converted)) it was 5.13 µM.
Take `O=C1c2c(O)cccc2Cc2cccc(O)c21` [ANTHRALIN]: the GI50 came out at 0.51 µM in [1] (read-out: GI50); 0.4 µM in [12]; 0.7 µM in the experiment on HaCaT [13]; 0.5 µM in [14]; 54 µM in the experiment on THP-1; 5 µM with U-937. Moreover, in [11], the inhibition result is “inactive”. The CC50 in experiment [15] was 53 µM; in experiment [16] it was 2 µM; in the experiment on HaCaT [17], 3 µM; with HaCaT [18], 3 µM; with HaCaT [19], 3 µM; in the experiment with HaCaT [20], 10 µM. The CC50 is 310 µM in experiment [21] and 442 µM in experiment [22].
As to `CCOc1cc(/C=N\Nc2nc3c(c(=O)n(C)c(=O)n3C)n2Cc2ccccc2C(=O)O)cc(OCC)c1OCC`, the GI50 in [1] (read-out: GI50) and in experiment [1] (read-out: pGI50 (converted)) was 117 µM in each case.
Take `CCOc1cc(/C=N\Nc2nc3c(c(=O)n(C)c(=O)n3C)n2Cc2ccc([N+](=O)[O-])cc2)cc(OCC)c1OCC`: the figures for the GI50 in [1] (read-out: GI50) and in [1] (read-out: pGI50 (converted)) were 18.9 µM and 19.1 µM, respectively.
The like results for `CCOc1cc(/C=N\Nc2nc3c(c(=O)n(C)c(=O)n3C)n2Cc2ccc(Cl)cc2)ccc1O` were, in that order, 5.21 µM and 5.25 µM.

Source of the values: ChEMBL document CHEMBL2146365, “Design and synthesis of EGFR dimerization inhibitors and evaluation of their potential in the treatment of psoriasis” (Bioorg Med Chem, 2012).
